Results from different studies.
Target: Phosphatidylinositol 3-kinase C2 domain-containing subunit gamma (PIK3C2G, Homo sapiens, UniProt O75747)
One construct used (O75747 1-1486): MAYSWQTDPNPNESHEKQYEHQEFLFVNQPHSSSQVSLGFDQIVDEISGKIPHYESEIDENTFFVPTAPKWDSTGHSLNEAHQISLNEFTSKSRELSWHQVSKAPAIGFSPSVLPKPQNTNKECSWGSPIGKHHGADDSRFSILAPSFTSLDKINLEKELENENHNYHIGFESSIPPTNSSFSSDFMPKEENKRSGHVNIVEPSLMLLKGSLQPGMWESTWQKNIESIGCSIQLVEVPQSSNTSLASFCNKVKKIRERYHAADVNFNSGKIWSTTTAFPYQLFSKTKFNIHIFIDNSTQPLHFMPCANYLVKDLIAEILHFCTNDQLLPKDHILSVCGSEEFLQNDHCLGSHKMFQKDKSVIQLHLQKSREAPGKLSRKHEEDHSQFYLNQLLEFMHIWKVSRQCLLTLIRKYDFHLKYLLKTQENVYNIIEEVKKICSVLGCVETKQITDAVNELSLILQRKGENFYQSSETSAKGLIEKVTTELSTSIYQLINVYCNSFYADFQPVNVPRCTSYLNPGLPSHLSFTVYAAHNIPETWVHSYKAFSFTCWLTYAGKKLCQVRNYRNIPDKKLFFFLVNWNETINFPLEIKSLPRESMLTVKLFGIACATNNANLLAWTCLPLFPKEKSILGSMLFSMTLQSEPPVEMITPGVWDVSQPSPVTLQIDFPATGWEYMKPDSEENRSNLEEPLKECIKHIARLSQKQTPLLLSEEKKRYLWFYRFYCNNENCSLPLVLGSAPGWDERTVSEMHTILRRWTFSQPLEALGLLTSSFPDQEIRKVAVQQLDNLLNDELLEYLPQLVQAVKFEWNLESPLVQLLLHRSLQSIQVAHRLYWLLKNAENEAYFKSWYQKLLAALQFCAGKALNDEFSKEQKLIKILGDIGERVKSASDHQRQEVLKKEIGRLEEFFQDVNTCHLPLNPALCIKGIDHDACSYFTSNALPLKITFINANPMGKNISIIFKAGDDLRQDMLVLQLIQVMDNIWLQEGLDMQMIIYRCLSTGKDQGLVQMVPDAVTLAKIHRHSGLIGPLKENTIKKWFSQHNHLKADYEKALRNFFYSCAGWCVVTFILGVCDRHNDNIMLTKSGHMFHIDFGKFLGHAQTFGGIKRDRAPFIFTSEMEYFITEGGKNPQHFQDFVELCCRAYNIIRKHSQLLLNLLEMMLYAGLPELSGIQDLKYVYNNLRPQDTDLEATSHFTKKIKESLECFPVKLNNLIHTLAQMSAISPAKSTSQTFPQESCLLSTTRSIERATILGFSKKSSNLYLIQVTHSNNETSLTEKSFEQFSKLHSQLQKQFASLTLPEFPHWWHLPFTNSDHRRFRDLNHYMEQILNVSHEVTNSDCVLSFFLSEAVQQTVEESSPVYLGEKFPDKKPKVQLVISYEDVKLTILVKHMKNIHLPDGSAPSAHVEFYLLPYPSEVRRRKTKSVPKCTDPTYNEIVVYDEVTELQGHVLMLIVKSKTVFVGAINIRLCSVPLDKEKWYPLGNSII

| Structure (SMILES) | effect on | method | concentration | remaining binding |
| --- | --- | --- | --- | --- |
| COc1cnc(Nc2cccc(S(N)(=O)=O)c2)nc1N1CCN(c2ccccc2)C(=O)C1 | binding | competition with immobilised ligand | 1 µM | 54% |
| CN(c1nccc(-c2cnn3ncccc23)n1)C1CC1 | binding |  | 1 µM | 99% |
| COc1ccc2c(O[C@@H]3C[C@H]4C(=O)N[C@]5(C(=O)O)CC5/C=C\CCCCC[C@H](NC(=O)OC5CCCC5)C(=O)N4C3)cc(-c3csc(NC(=O)C(C)C)n3)nc2c1C (stereo partly drawn) | cell-free assay | competition with immobilised ligand | 1 µM | 86% |
| O=C(Nc1c[nH]nc1C(=O)NC1CCNCC1)c1cc(F)cc(F)c1 | binding | competition with immobilised ligand | 1 µM | 100% |
| O=C(c1ccc(Nc2ncc(Cl)c(-c3cc4ccccc4s3)n2)cc1)N1CCC(N2CCCC2)CC1 | binding | competition with immobilised ligand | 1 µM | 96% |
| COc1ncc2cc3ccccc3nc2c1C#N | cell-free assay | competition with immobilised ligand | 5 µM | 84% |
| F[C@@H]1CCN(c2nccc(-c3cnn4ncccc34)n2)C1 | binding |  | 1 µM | 82% |
| FC(F)(F)Oc1cccc(-c2cnc3ccc(-c4ccncc4)nn23)c1 | cell-free assay | competition with immobilised ligand | 5 µM | 34% |
| c1cncc(-c2cccc(Nc3nccc(NC4CCCCC4)n3)c2)c1 | binding | competition with immobilised ligand | 10 µM | 51% |
| N#CC1(c2ccccn2)CCN(Cc2cc(C(=O)N3CCCC3)c(=O)n3ccccc23)CC1 | cell-free assay | competition with immobilised ligand | 1 µM | 73% |
| Cc1cnc(Nc2ccc(C(=O)N3CCC(N4CCCC4)CC3)cc2)nc1-c1cc2ccccc2s1 | binding | competition with immobilised ligand | 1 µM | 90% |
| Cc1nc(C2CCN(C(=O)c3ccc(OC(F)(F)F)cc3N)CC2)c2ncc(N3CCN(C)CC3)cc2n1 | cell-free assay | competition with immobilised ligand | 1 µM | 100% |
| CN(C)c1nccc(-c2cnc3ncccn23)n1 | binding |  | 1 µM | 51% |
| CC1=C(C#N)C(c2ccc3c(c2)c(NC(=O)c2ccccc2C)nn3C)C(C#N)=C(C)N1 | cell-free assay | competition with immobilised ligand | 1 µM | 61% |
| O=C(c1ccc(Nc2ncc(Cl)c(-c3ccc(Cl)s3)n2)cc1)N1CCC(N2CCCC2)CC1 | binding | competition with immobilised ligand | 1 µM | 100% |
| CN(C)c1nccc(-c2cnn3ncccc23)n1 | binding |  | 1 µM | 100% |
| Cc1nc(NC(=O)N2CCC[C@H]2C(N)=O)sc1-c1ccnc(C(C)(C)C(F)(F)F)c1 | binding | competition with immobilised ligand | 10 µM | 9.6% |
| CC(=O)N1CCC(c2ccc(C(=O)NC3=NCCN3)cc2C(F)(F)F)CC1 | cell-free assay | competition with immobilised ligand | 1 µM | 85% |
| C[C@@H](c1ccc(-n2cnc3c(N)ncnc32)cc1)N1CCc2nn(C)c(Cc3ccccc3)c2C1=O | binding | competition with immobilised ligand | 0.1 µM | 92% |
| CNCc1ccccc1-c1csc([C@@H](C)Nc2nc(C)nc3cc(OC)c(OC)cc23)c1 | cell-free assay | competition with immobilised ligand | 1 µM | 59% |
| N[C@@H]1CCN(c2nccc(-c3cnn4ncccc34)n2)C1 | binding |  | 1 µM | 100% |
